Consider seven compounds from ChEMBL document CHEMBL4196168 (J Med Chem, 2018).

Data set [1] addresses Transthyretin (Homo sapiens) (UniProt P02766). The data set can be described thus: Binding affinity to transthyretin (unknown origin) in pH 7.4 PBS buffer assessed as protein occupancy at 1:1 compound to TTR ratio by fluorescent probe exclusion assay.
The target is the same in data set [2]. The data set can be described thus: Binding affinity to transthyretin (unknown origin) assessed as free energy changes by ITC method. Background: In ITC the heat of successive injections is recorded.
The target is the same in data set [3]. The data set can be described thus: Binding affinity to transthyretin in human serum assessed as protein stabilization at 2:1 compound to TTR ratio after 72 hrs by Western blot. On the technique in general: In western blotting, separated proteins are transferred to a membrane and probed.
Data set [4] has the same target. The data set can be described thus: Binding affinity to transthyretin in human serum assessed as protein occupancy at 2:1 compound to TTR ratio by fluorescent probe exclusion assay.
Data set [5] shares this target. The experiment in a line: Binding affinity to transthyretin (unknown origin) assessed as free enthalpy changes by ITC method.
Data set [6] has the same target. The experiment in a line: Binding affinity to transthyretin (unknown origin) assessed as free TdeltaS changes by ITC method.
Data set [7] has the same target. To be noted: 20 uM.
A short description of data set [8]: Cmax in human at 250 mg bid. The data set is classed as ADME, organism-based. Also on record: dose 250 mg. As to conditions: in vivo.
Data set [9] concerns the target T1, Albumin (Homo sapiens, UniProt P02768). The data set can be described thus: Binding affinity to human serum albumin assessed as compound level bound to protein at 30 uM measured 124 hrs after dialysis. The format is ADME. As to conditions: isolated protein, 24 h, in the assay text read “24 hrs” for “124 hrs”. The method in brief: (§1)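 Compound (30 μM) preincubated 1 hr at 37 °C with purified human serum albumin (600 μM) in 10 mM sodium phosphate, 100 mM KCl, 1 mM EDTA, pH 7.6; gel filtration, then dialysis against buffer 24 hr at room temperature; albumin-bound compound quantified by HPLC at time zero and after dialysis; mean ± SD, n = 3.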

Data set [10] addresses T1, Albumin. The experiment in a line: Binding affinity to human serum albumin. The data set is classed as ADME.
Data set [11] addresses T2, Transthyretin (Canis lupus familiaris) (UniProt A0A8I3NFK0). The data set can be described thus: Binding affinity to transthyretin in dog serum assessed as protein occupancy at 10 uM by fluorescent probe exclusion assay. The method in brief:
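Pooled commercial beagle dog serum (TTR 4.6 μM) with compound (10 μM, from DMSO stock) and FPE probe (final 3.6 μM); fluorescence ex 328/em 384 nm read for 6 hr at rt; % occupancy at 3 hr versus probe-alone DMSO control; mean ± SD, n = 4.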

In data set [12] the target is Transthyretin (Homo sapiens) (UniProt P02766). As to conditions: 10 uM.
Data set [13] deals with T2, Transthyretin (Canis lupus familiaris). The experiment in a line: Binding affinity to transthyretin in dog serum assessed as protein stabilization at 10 uM by Western blot. The procedure, abridged: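 Pooled dog serum with compound (10 μM) or DMSO acidified in acetate buffer pH 4.0 for 0 and 72 h, glutaraldehyde crosslinked, SDS-PAGE, immunoblotted with anti-TTR antiserum (1:2,000); tetramer band intensity expressed relative to DMSO control at 0 hr; mean ± SD, n = 3.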

The target of data set [14] is Transthyretin (Homo sapiens) (UniProt P02766). As to conditions: 10 uM. The source holds these as a separate data set.
Data set [15] is described as follows: Cmax in human at 80 mg qd. As to conditions: in vivo. Also on record: dose 80 mg. The format is ADME, organism-based.
Data set [16] addresses Transthyretin (Homo sapiens) (UniProt P02766). As to conditions: 10 uM. The source holds these as a separate data set.
Data set [17] shares this target. To be noted: 10 uM. The source holds these as a separate data set.
Data set [18] has as its target T1, Albumin. The data set can be described thus: Binding affinity to human serum albumin assessed as compound level bound to protein at 30 uM measured immediately after gel filtration. The data set is classed as ADME. As to conditions: isolated protein. The procedure, abridged: as §1
For data set [19], the target named is Transthyretin (Homo sapiens) (UniProt P02766). The data set can be described thus: Binding affinity to transthyretin (unknown origin) in human serum assessed as protein occupancy at 200 uM by fluorescent probe exclusion assay.
For data set [20] the target is unchanged. To be noted: 10 uM. This is another data set of the same source.
The subject of data set [21] is Canis familiaris. The experiment in a line: In-vivo binding affinity to transthyretin in beagle dog serum assessed as protein occupancy measured at 1 hr post dose on day 7 at 50 to 200 mg/kg/day dosed daily via oral gavage for 7 days by fluorescent probe exclusion assay. The format is functional, Canis lupus familiaris. The method in brief:
(§2)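 Male and female beagle dogs gavaged daily 7 days with vehicle (6M/6F) or compound in 0.5% methylcellulose at 50 (2M/2F), 100 (2M/2F) or 200 mg/kg (6M/6F); jugular serum taken pre-dose day 1, pre-dose day 7 and 1 hr post-dose day 7; TTR occupancy by serum FPE assay, read at 3 hr.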

Data set [22] concerns Canis familiaris. The experiment in a line: In-vivo binding affinity to transthyretin in beagle dog serum assessed as protein occupancy measured on day 7 at 50 to 200 mg/kg/day dosed daily via oral gavage for 7 days by fluorescent probe exclusion assay. The format is functional, Canis lupus familiaris. The method in brief:
as §2

The test system of data set [23] is Canis familiaris. The experiment in a line: In-vivo binding affinity to transthyretin in beagle dog serum assessed as protein occupancy at 50 to 200 mg/kg/day dosed daily via oral gavage for 7 days by fluorescent probe exclusion assay. The format is functional, organism-based. As to conditions: Canis lupus familiaris. The procedure, abridged:
as §2

Data set [24] concerns Canis familiaris. The data set can be described thus: In-vivo binding affinity to transthyretin in beagle dog serum assessed as protein occupancy 5 mg/kg/day […] dosed as single administration via oral gavage. The format is functional, organism-based. To be noted: Canis lupus familiaris. The method in brief: (§3)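 Beagle dogs (2M/2F per group) received one oral gavage dose of 5 or 20 mg/kg in 0.5% methylcellulose; serum collected pre-dose and at 2, 4, 6, 8, 12, 24 hr; compound level by LCMS and TTR occupancy by FPE assay in serum (probe plus DMSO added).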

Data set [25] has as its target T1, Albumin. The data set can be described thus: Binding affinity to human serum albumin by ITC method. The format is ADME.
The test system of data set [26] is Canis familiaris. The data set can be described thus: In-vivo binding affinity to transthyretin in beagle dog serum assessed as protein occupancy 20 mg/kg/day […] dosed as single administration via oral gavage. The format is functional, organism-based. To be noted: Canis lupus familiaris. The procedure, abridged:
as §3

Structures are written as SMILES. Active and inactive are the calls of the source. No cut-off for these calls is given here.

T1 sequence (P02768 whole entry): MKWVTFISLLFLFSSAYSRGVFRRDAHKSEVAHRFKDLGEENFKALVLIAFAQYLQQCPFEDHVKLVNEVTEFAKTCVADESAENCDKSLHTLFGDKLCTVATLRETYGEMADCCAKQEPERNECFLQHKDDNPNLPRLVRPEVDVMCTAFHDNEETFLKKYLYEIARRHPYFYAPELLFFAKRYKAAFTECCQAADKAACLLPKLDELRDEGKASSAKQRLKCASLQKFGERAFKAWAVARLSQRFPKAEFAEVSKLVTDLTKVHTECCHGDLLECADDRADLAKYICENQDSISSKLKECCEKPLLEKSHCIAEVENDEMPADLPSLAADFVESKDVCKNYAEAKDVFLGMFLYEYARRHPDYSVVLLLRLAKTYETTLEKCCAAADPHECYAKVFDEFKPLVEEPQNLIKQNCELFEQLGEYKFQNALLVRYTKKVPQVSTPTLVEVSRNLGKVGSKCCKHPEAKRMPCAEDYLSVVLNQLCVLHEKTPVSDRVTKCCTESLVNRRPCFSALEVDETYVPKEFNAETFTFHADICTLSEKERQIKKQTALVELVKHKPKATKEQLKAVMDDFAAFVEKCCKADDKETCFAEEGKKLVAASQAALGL

`CCc1n[nH]c(CC)c1CCCOc1cc(C(=O)O)ccc1F`: the Occ was found to be 17.2% in data set [1] and 20.8% in [4]. Further, the deltaG in [2] was -8.1 kcal/mol. Also, the Activity in [3] was 23.2%. The deltaH in [5] is -2.1 kcal/mol. In addition, the TdeltaS in data set [6] was found to be 6 kcal/mol.
For `O=C(O)c1cc(-c2ccc(F)cc2F)ccc1O` [DIFLUNISAL], the Occ in [1] stood at 28.7%; in data set [7], 65%. Also, the deltaH in data set [5] is -8.38 kcal/mol. For the same compound, the Cmax – broadly, the maximum level reached in the sampled fluid or tissue – in data set [8] is 200 µM. In addition, the TdeltaS in data set [6] was found to be 0.34 kcal/mol.
Take `COC(=O)c1ccc(F)c(OCCCc2c(C)n[nH]c2C)c1`: the values for the Occ in [1] and in [4] were 38.5% and 63.2%, respectively. Besides, the deltaG in data set [2] is -8.99 kcal/mol. Moreover, the Activity in data set [3] came out at 70.4%. Also, in data set [5], the deltaH was -6.49 kcal/mol. Besides, in [6], the TdeltaS was 2.5 kcal/mol.
With `Cc1nn(C)c(C)c1CCCOc1cc(C(=O)O)ccc1F`, the Occ in [1] is 29.7%; in data set [4], 43%. The deltaG in [2] is -9 kcal/mol. Besides, the Activity in data set [3] came out at 32.1%. Moreover, the deltaH in data set [5] is -4.73 kcal/mol. Also, the TdeltaS in [6] was 4.27 kcal/mol.
Consider `O=C(O)c1ccc2nc(-c3cc(Cl)cc(Cl)c3)oc2c1`, for which the figures for the PB in data set [9] and in data set [18] were 18.8 µM and 24.1 µM, respectively. Besides, the Kd (commonly a measure of binding affinity in units of concentration) in data set [10] turned out to be 2.5 µM. Also, the Occ came to 49.9% in data set [1]; 68.2% in data set [12]; 41.5% in [17]; 49% in data set [4]; 65% in [19]. The result in [11] and in data set [13] was Active. Also, the Occ result in [14], in data set [16] and in [20] was “Active” in each case. Further, in data set [15], the Cmax was 20 µM. Also, the Activity in data set [3] is 41.5%. For the same compound, the deltaH in data set [5] was -5 kcal/mol. For the same compound, the TdeltaS in [6] stood at 6.39 kcal/mol.
As for `Cc1n[nH]c(C)c1CCCOc1cc(C(=O)O)ccc1F` [ACORAMIDIS], the results for the Occ in [21] and in data set [22] were over 97% and 81 - 94%, respectively. In addition, the results for the PB in data set [9] and in [18] were 7.8 µM and 18.3 µM, respectively. The outcome in data set [11], in data set [24], in [13] and in data set [26] was Active. Moreover, the Activity entry in data set [23] is “Dose-dependent effect”. For the same compound, the Kd in data set [25] stood at 8 µM.
Consider `Cc1n[nH]c(C)c1CCCOc1cc(C(=O)O)ccc1I`, for which the Occ in data set [1] turned out to be 58.3%; in data set [4], 75.9%. Also, the deltaG in data set [2] is -9.61 kcal/mol. The Activity in [3] came to 86.7%. Also, in [5], the deltaH is -9.82 kcal/mol. For the same compound, in [6], the TdeltaS was -0.21 kcal/mol.
